Reference: ChEMBL document CHEMBL4680284, “Doxorubicin and Aclarubicin: Shuffling Anthracycline Glycans for Improved Anticancer Agents” (J Med Chem, 2020)
Active and inactive are the calls of the source. The rule behind the calls is not given here.

Tests used:
[1] = biological target: DNA topoisomerase 2-alpha (Homo sapiens) (UniProt P11388); assay: Induction of relocalization of GFP-tagged Topo2a (unknown origin) expressed in human MEL-JUSO cells at 10 uM incubated for 15 mins; type: cell-based
DNA topoisomerase 2-alpha (Homo sapiens), sequence (P11388 whole entry): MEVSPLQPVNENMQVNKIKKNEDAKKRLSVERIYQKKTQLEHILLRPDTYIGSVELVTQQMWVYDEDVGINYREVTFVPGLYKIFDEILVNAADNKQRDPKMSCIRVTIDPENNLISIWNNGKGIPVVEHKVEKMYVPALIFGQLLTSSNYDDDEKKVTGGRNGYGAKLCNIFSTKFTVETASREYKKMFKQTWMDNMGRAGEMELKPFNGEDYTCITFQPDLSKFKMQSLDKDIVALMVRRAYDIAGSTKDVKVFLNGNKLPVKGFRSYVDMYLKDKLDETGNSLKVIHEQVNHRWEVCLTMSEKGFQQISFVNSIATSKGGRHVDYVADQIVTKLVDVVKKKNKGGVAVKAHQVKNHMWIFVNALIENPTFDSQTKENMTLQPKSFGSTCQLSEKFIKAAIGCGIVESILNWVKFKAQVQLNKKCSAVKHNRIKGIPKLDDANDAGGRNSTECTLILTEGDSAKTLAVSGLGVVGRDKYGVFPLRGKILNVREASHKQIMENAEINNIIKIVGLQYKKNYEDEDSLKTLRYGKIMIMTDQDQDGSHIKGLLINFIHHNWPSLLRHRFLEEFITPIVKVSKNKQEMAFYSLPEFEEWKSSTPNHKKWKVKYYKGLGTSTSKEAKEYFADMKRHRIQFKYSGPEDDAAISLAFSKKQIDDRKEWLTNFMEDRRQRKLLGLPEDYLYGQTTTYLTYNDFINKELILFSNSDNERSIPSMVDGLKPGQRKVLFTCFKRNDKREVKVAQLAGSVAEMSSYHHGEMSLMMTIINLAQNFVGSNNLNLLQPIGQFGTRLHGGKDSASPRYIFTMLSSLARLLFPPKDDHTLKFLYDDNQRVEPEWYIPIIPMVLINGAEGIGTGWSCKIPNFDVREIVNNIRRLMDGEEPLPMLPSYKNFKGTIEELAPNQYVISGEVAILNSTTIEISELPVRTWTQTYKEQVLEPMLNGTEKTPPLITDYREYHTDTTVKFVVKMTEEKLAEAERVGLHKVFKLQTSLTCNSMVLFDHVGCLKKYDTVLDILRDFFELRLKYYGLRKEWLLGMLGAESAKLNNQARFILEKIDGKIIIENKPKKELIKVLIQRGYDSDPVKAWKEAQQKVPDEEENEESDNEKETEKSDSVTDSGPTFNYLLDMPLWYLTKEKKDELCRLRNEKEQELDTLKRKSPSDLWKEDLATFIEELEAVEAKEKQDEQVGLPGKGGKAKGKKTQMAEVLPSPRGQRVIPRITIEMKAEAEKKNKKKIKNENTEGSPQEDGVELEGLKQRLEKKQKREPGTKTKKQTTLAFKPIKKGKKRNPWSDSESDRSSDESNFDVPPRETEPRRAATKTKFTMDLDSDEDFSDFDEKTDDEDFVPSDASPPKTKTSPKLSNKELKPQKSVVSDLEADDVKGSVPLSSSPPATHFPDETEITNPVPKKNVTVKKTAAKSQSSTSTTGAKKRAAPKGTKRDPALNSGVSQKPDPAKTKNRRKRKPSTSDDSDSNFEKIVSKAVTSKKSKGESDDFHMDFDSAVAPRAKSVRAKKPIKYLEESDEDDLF
How it was run: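 MelJuSo cells were transiently transfected with a TopoIIα-GFP construct and imaged live by confocal microscopy. Relocalization of TopoIIα was expressed as a fractional distance.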

PC-3 = assay: Cytotoxicity in human PC-3 cells assessed as reduction in cell viability incubated for 2 hrs by Cell-titer-blue assay; type: functional, cell-based; conditions: PC-3, 2 h
How it was run: (§1)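 The drugs were then removed and the cells grown a further 72 h before a CellTiter-Blue viability read. Survival was normalized to the untreated control and background-corrected, with mean ± SD from three experiments. Culture was at 37 °C in 5% CO2.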

MEL-JUSO [2] = assay: Induction of histone eviction in human MEL-JUSO cells assessed as release of photoactivated green fluorescent protein-labeled histone H2A at 10 uM incubated for 2 hrs by time-lapse confocal microscopy; type: functional, cell-based
How it was run: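 MelJuSo cells stably expressing PAGFP-H2A were kept in IMDM with 8% FCS and G-418. Nuclear regions were photoactivated and 10 μM drug was added. Time-lapse confocal imaging (63× lens, climate chamber) followed the loss of fluorescence from the activated regions. Values are mean ± SD of 10–20 cells from at least three independent experiments.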

HCT-116 = assay: Cytotoxicity in human HCT-116 cells assessed as reduction in cell viability incubated for 2 hrs by Cell-titer-blue assay; type: functional, cell-based; conditions: HCT-116, 2 h; how it was run: as §1
[3] = Drug uptake in human K562 cells at 1 uM by flow cytometry relative to doxorubicin; type: ADME, cell-based; conditions: k562, 1 µM
How it was run: (§2)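 K562 cells in RPMI-1640 with 8% FCS were exposed to 1 μM drug for 2 h. They were then washed, collected and fixed with paraformaldehyde. The intrinsic anthracycline fluorescence was read by flow cytometry with a 561 nm laser and a 610/20 nm detector.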

DU-145 = assay: Cytotoxicity in human DU-145 cells assessed as reduction in cell viability incubated for 2 hrs by Cell-titer-blue assay; type: functional, cell-based; conditions: DU-145, 2 h; how it was run: as §1
MEL-JUSO [4] = assay: Cytotoxicity in human MEL-JUSO cells assessed as reduction in cell viability incubated for 2 hrs by Cell-titer-blue assay; type: functional, cell-based; how it was run: as §1
U-87 MG = assay: Cytotoxicity in human U87 cells assessed as reduction in cell viability incubated for 2 hrs by Cell-titer-blue assay; type: functional, cell-based, U-87MG ATCC; how it was run: as §1
K562 = assay: Cytotoxicity in human K562 cells assessed as reduction in cell viability incubated for 2 hrs by Cell-titer-blue assay; type: functional, cell-based; conditions: K562, 2 h
How it was run: as §1, with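 “CO2. Media with 8% FCS were RPMI-1640 (DU145, HCT116, K562, PC3), IMDM (MelJuSo) and DMEM (U87).” for “CO2.”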

DNA [5] = assay: Induction of DNA damage in human K562 cells assessed as induction of DNA break formation by measuring H2AX phosphorylation at 10 uM incubated for 2 hrs by constant-field gel […] method; type: cell-based
How it was run: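 K562 cells were exposed to 10 μM drug for 2 h and washed extensively. DNA double-strand breaks were then resolved by constant-field gel electrophoresis and the images quantified. Results are mean ± SD of three independent experiments.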

DNA [6] = assay: Induction of DNA damage in human K562 cells assessed as induction of DNA break formation by measuring H2AX phosphorylation at 10 uM incubated for 2 hrs by Western blot analysis; type: cell-based
How it was run: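 K562 cells were given 10 μM drug for 2 h, then washed extensively. They were lysed in SDS sample buffer (2% SDS, 60 mM Tris–HCl pH 6.8) and run on SDS-PAGE. Blots were probed for γH2AX (1:1000), with β-actin (1:10000) as the loading control. The γH2AX signal was quantified relative to actin.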

[7] = Drug uptake in human K562 cells at 1 uM by flow cytometry relative to aclarubicin; type: ADME, cell-based; conditions: k562, 1 µM; how it was run: as §2

Row | SMILES | Activity ([1]; filed as modulator) | IC50 (PC-3) [nM] | Activity (MEL-JUSO [2]) | IC50 (HCT-116) [nM] | fold change (FC) [3] | IC50 (DU-145) [nM] | IC50 (MEL-JUSO [4]) [nM] | IC50 (U-87 MG) [nM] | IC50 (K562) [nM] | Activity (DNA [5]) | Activity (DNA [6]) | Drug uptake [7] | Activity [1] | Drug uptake [3]
1 | COc1cccc2c1C(=O)c1c(O)c3c(c(O)c1C2=O)C[C@@](O)(C(=O)CO)C[C@@H]3O[C@H]1C[C@H](N(C)C)[C@H](O[C@H]2C[C@H](O)[C@H](O[C@H]3CCC(=O)[C@H](C)O3)[C@H](C)O2)[C@H](C)O1 | Active | 34 | Active | 8 | 4 | 17 | 7 | 33 | 26 | inactive | inactive | – | – | –
2 | CC[C@@]1(O)C[C@H](O[C@H]2C[C@H](N)[C@H](O)[C@H](C)O2)c2c(cc3c(c2O)C(=O)c2c(O)cccc2C3=O)[C@H]1C(=O)OC | Active | – | inactive | – | – | – | – | – | – | inactive | inactive | Not Active | – | –
3 | COc1cccc2c1C(=O)c1c(O)c3c(c(O)c1C2=O)C[C@@](O)(C(=O)CO)C[C@@H]3O[C@H]1C[C@H](N)[C@H](O)[C@H](C)O1 [DOXORUBICIN] | Active | 1140 | Active | 579 | – | 534 | 237 | 381 | 361 | Active | Active | – | – | –
4 | COc1cccc2c1C(=O)c1c(O)c3c(c(O)c1C2=O)C[C@@](O)(C(=O)CO)C[C@@H]3O[C@H]1C[C@H](N)[C@H](O[C@H]2C[C@H](O)[C@H](O)[C@H](C)O2)[C@H](C)O1 | – | – | inactive | – | – | – | – | – | – | inactive | inactive | – | inactive | Not Active
5 | CC[C@@]1(O)C[C@H](O[C@H]2C[C@H](N(C)C)[C@H](O[C@H]3C[C@H](O)[C@H](O[C@H]4CCC(=O)[C@H](C)O4)[C@H](C)O3)[C@H](C)O2)c2c(cc3c(c2O)C(=O)c2c(O)cccc2C3=O)[C@H]1C(=O)OC [ACLARUBICIN] | Active | 101 | Active | 40 | – | 129 | 48 | 137 | 76 | inactive | inactive | – | – | –
6 | COc1cccc2c1C(=O)c1c(O)c3c(c(O)c1C2=O)C[C@@](O)(C(=O)CO)C[C@@H]3O[C@H]1C[C@H](N)[C@H](O[C@H]2C[C@H](O)[C@H](O[C@H]3CCC(=O)[C@H](C)O3)[C@H](C)O2)[C@H](C)O1 | Active | 1540 | inactive | 1860 | – | 1360 | 1810 | 2210 | 1400 | Active | Active | – | – | Not Active
7 | COc1cccc2c1C(=O)c1c(O)c3c(c(O)c1C2=O)C[C@@](O)(C(=O)CO)C[C@@H]3O[C@H]1C[C@H](N(C)C)[C@H](O[C@H]2C[C@H](O)[C@H](O)[C@H](C)O2)[C@H](C)O1 | Active | 3200 | Active | 1370 | – | 3200 | 1570 | 603 | 2410 | inactive | inactive | – | – | Not Active
8 | CC[C@@]1(O)C[C@H](O[C@H]2C[C@H](N(C)C)[C@H](O[C@H]3C[C@H](O)[C@H](O)[C@H](C)O3)[C@H](C)O2)c2c(cc3c(c2O)C(=O)c2c(O)cccc2C3=O)[C@H]1C(=O)OC | Active | 383 | Active | 261 | – | 509 | 423 | 448 | 211 | inactive | inactive | Active | – | –
9 | CC[C@@]1(O)C[C@H](O[C@H]2C[C@H](N)[C@H](O[C@H]3C[C@H](O)[C@H](O[C@H]4CCC(=O)[C@H](C)O4)[C@H](C)O3)[C@H](C)O2)c2c(cc3c(c2O)C(=O)c2c(O)cccc2C3=O)[C@H]1C(=O)OC | Active | – | inactive | – | – | – | – | – | 3040 | inactive | inactive | Active | – | –
